Results taken from ChEMBL document CHEMBL4765319, “Identification of a new series of flavopiridol-like structures as kinase inhibitors with high cytotoxic potency” (Eur J Med Chem, 2020).
pIC50: −log10 of the molar value. Active and inactive are the calls of the source. No cut-off for these calls is given here.

What was measured:
Leishmania major = assay: Inhibition of Leishmania major CK1 assessed as residual activity at 1 uM in presence of ATP by ADP-glo luminescent assay relative to control
[1] = molecular target: T1, CDK2/Cyclin A2 (Homo sapiens) (UniProt P24941+P20248); assay: Inhibition of human CDK2/cyclin A assessed as residual activity at 1 uM in presence of ATP by ADP-glo luminescent assay relative to control; type: protein-complex assay
How it was run: (§1)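 Human kinases assayed by ADP-Glo luminescence with 10 μM ATP, compound at 10 or 1 μM. Activity is expressed as % of maximal activity relative to a DMSO control, mean n = 2.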

K562 [2] = assay: Cell cycle arrest in human K562 cells assessed as accumulation at S phase at 100 nM after 24 hrs by propidium iodide staining-based flow cytometric analysis (reference value: […]); type: functional
HCT-116 [3] = assay: Antiproliferative activity against human HCT-116 cells assessed as reduction in cell viability incubated for 72 hrs by CellTiter-Blue fluorescence assay; settings: HCT-116, 72 h
K562 [4] = assay: Cell cycle arrest in human K562 cells assessed as accumulation at G0/G1 phase at 50 nM after 24 hrs by propidium iodide staining-based flow cytometric analysis (reference value: 21.4 %); type: functional
SK-BR-3 = assay: Antiproliferative activity against human SK-BR-3 cells assessed as reduction in cell viability incubated for 72 hrs by CellTiter-Blue fluorescence assay; settings: SK-BR-3, 72 h
HCT-116 [5] = assay: Cell cycle arrest in human HCT-116 cells assessed as accumulation at S phase at 200 nM after 24 hrs by propidium iodide staining-based flow cytometric analysis (reference value: 47.6 %); type: functional
[6] = molecular target: T2, Cyclin-dependent kinase 5/CDK5 activator 1 (Homo sapiens) (UniProt Q00535+Q15078); assay: Inhibition of human CDK5/p25 assessed as residual activity at 1 uM in presence of ATP by ADP-glo luminescent assay relative to control; type: protein-complex assay; how it was run: as §1
T2 sequence (Q00535 whole entry): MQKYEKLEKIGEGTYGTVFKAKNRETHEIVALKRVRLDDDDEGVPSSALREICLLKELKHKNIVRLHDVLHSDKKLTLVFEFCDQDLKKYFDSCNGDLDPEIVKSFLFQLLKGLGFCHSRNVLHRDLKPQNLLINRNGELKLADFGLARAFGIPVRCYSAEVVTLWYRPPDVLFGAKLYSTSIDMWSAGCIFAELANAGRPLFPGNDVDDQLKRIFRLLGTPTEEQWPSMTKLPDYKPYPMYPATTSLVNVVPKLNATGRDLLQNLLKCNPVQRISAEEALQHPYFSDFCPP
T2 sequence (Q15078 99-307 partner limits assumed): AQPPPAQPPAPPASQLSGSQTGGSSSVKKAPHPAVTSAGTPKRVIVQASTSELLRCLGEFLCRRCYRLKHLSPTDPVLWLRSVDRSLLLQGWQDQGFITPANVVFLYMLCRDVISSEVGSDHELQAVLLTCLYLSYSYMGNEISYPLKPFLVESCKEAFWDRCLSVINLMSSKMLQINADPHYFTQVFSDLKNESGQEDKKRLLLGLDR

MIA PaCa-2 = assay: Potency index, ratio of flavopiridol IC50 to test compound IC50 for human MIA PaCa-2 cells assessed as reduction in cell viability incubated for 72 hrs by CellTiter-Blue resazurin fluorescence assay
[7] = molecular target: CDK9/cyclin T1 (Homo sapiens) (UniProt O60563+P50750); assay: Inhibition of human CDK9/cyclin T assessed as residual activity at 10 uM in presence of ATP by ADP-glo luminescent assay relative to control; type: protein-complex assay; how it was run: as §1
Plasmodium falciparum [8] = assay: Inhibition of Plasmodium falciparum GSK3 assessed as residual activity at 1 uM in presence of ATP by ADP-glo luminescent assay relative to control
How it was run: (§2)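 Recombinant P. falciparum GSK3, bacterially expressed, in buffer A (10 mM MgCl2, 1 mM EGTA, 1 mM DTT, 25 mM Tris-HCl pH 7.5, 50 μg/ml heparin). Substrate 0.010 μg/μl GS-1 peptide, 10 μM ATP, ADP-Glo luminescence. Compound at 10 or 1 μM; % residual activity vs DMSO control, mean n = 2.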

[9] = molecular target: T1, CDK2/Cyclin A2 (Homo sapiens); assay: Inhibition of human CDK2/cyclin A assessed as residual activity at 10 uM in presence of ATP by ADP-glo luminescent assay relative to control; type: protein-complex assay; how it was run: as §1
K562 [10] = assay: Cell cycle arrest in human K562 cells assessed as accumulation at G0/G1 phase at 25 nM after 24 hrs by propidium iodide staining-based flow cytometric analysis (reference value: 21.4 %); type: functional
K562 [11] = assay: Antiproliferative activity against human K562 cells assessed as reduction in cell viability incubated for 72 hrs by CellTiter-Blue resazurin fluorescence assay; settings: K562, 72 h
[12] = molecular target: Glycogen synthase kinase-3 alpha (Homo sapiens, UniProt P49840); assay: Inhibition of human GSK3alpha by ADP-Glo assay
Glycogen synthase kinase-3 alpha, sequence (P49840 whole entry): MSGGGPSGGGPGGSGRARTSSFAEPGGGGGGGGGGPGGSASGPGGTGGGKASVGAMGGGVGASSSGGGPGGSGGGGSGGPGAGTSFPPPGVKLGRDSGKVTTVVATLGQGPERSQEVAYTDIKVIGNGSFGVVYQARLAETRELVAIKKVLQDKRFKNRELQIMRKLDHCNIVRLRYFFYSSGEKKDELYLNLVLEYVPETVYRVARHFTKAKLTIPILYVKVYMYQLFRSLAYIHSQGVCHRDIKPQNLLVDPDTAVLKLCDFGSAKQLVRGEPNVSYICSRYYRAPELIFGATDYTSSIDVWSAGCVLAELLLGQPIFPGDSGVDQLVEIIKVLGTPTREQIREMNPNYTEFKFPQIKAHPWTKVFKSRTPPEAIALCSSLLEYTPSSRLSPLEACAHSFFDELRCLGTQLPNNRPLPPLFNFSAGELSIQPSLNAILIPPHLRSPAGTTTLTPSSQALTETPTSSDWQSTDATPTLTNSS

HCT-116 [13] = assay: Cell cycle arrest in human HCT-116 cells assessed as accumulation at G2/M phase at 100 nM after 24 hrs by propidium iodide staining-based flow cytometric analysis (reference value: 31.5 %); type: functional
CDK2/Cyclin A2 = CDK2/Cyclin A2 (Homo sapiens, UniProt P24941); assay: Inhibition of human CDK2/cyclin A in presence of ATP by ADP-glo luminescent assay; type: protein-complex assay
How it was run: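 Human kinases tested over roughly 0.0003–10 μM by ADP-Glo luminescence with 10 μM ATP, in duplicate. IC50 is taken from dose-response curves.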

[14] = molecular target: T2, Cyclin-dependent kinase 5/CDK5 activator 1 (Homo sapiens); assay: Inhibition of human CDK5/p25 assessed as residual activity at 10 uM in presence of ATP by ADP-glo luminescent assay relative to control; type: protein-complex assay; how it was run: as §1
[15] = molecular target: Glycogen synthase kinase-3 beta (Homo sapiens, UniProt P49841); assay: ATP competitive inhibition of human GSK3beta at 500 nM in presence of ATP by ADP-glo luminescent assay
Glycogen synthase kinase-3 beta, sequence (P49841 whole entry, looked up): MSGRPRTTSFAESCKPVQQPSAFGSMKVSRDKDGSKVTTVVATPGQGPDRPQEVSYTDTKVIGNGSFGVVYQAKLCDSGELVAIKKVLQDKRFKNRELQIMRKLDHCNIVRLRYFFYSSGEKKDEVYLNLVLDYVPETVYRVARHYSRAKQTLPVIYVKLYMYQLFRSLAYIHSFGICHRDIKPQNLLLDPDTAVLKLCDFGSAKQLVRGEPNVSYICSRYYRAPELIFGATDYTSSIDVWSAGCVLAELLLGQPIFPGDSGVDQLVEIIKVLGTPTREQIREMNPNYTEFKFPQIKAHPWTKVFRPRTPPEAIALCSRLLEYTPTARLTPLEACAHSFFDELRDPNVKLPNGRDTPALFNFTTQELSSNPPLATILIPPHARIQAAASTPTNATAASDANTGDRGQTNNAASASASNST
How it was run: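 HsGSK3β activity by ADP-Glo luminescence with 500 nM inhibitor, or without it, across ATP 3.125 to 100 μM. Residual activity is given as % of a DMSO control, mean (n = 3) ± SD.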

HCT-116 [16] = assay: Cell cycle arrest in human HCT-116 cells assessed as increase in accumulation at G0/G1 phase after 24 hrs by propidium iodide staining-based flow cytometric analysis; type: functional; settings: dose 100-500 nM
K562 [17] = assay: Cell cycle arrest in human K562 cells assessed as accumulation at G2/M phase at 25 nM after 24 hrs by propidium iodide staining-based flow cytometric analysis (reference value: 12.9 %); type: functional
K562 [18] = assay: Cell cycle arrest in human K562 cells assessed as accumulation at S phase at 25 nM after 24 hrs by propidium iodide staining-based flow cytometric analysis (reference value: […]); type: functional
K562 [19] = assay: Cell cycle arrest in human K562 cells assessed as increase in accumulation at G2/M phase after 24 hrs by propidium iodide staining-based flow cytometric analysis; type: functional; settings: dose 25-100 nM
K562 [20] = assay: Cell cycle arrest in human K562 cells assessed as accumulation at S phase at 50 nM after 24 hrs by propidium iodide staining-based flow cytometric analysis (reference value: […]); type: functional
NCI-N87 = assay: Antiproliferative activity against human NCI-N87 cells assessed as reduction in cell viability incubated for 72 hrs by CellTiter-Blue fluorescence assay; settings: NCI-N87, 72 h
K562 [21] = assay: Cell cycle arrest in human K562 cells assessed as increase in accumulation at G0/G1 phase after 24 hrs by propidium iodide staining-based flow cytometric analysis; type: functional; settings: dose 25-100 nM
K562 [22] = assay: Cell cycle arrest in human K562 cells assessed as accumulation at G0/G1 phase at 100 nM after 24 hrs by propidium iodide staining-based flow cytometric analysis (reference value: 21.4 %); type: functional
Plasmodium falciparum [23] = assay: Inhibition of Plasmodium falciparum GSK3 assessed as residual activity at 10 uM in presence of ATP by ADP-glo luminescent assay relative to control; how it was run: as §2
HCT-116 [24] = assay: Cell cycle arrest in human HCT-116 cells assessed as accumulation at S phase at 100 nM after 24 hrs by propidium iodide staining-based flow cytometric analysis (reference value: 47.6 %); type: functional

Activity (Leishmania major): 62%
Activity [1]: 87%
pIC50 (HCT-116 [3]): 7.09
pIC50 (SK-BR-3): 7.27
Activity [6]: 68%
Activity [7]: -2%
Activity (Plasmodium falciparum [8]): 80%
Activity [9]: 30%
pIC50 (K562 [11]): 7.29
pIC50 [12]: 7.15
pIC50 (CDK2/Cyclin A2): 5.76
Activity [14]: 24%
inhibition [15]: Active
Activity (Plasmodium falciparum [23]): 46%
Compound: CN1CC=C(c2c(O)cc(O)c3c(=O)cc(-c4ccc(Sc5nc6ccccc6n5C)cc4Cl)oc23)CC1
Activity (K562 [2]): 21%
Activity (K562 [4]): 27.8%
Activity (HCT-116 [5]): 43.1%
Ratio IC50 (MIA PaCa-2): <=6
Activity (K562 [10]): 20.7%
Activity (HCT-116 [13]): 30.7%
Activity (HCT-116 [16]): Dose-dependent effect
Activity (K562 [17]): 10.7%
Activity (K562 [18]): 68.6%
Activity (K562 [19]): Dose-dependent effect
Activity (K562 [20]): 49.4%
pIC50 (NCI-N87): 7.31
Activity (K562 [21]): Dose-dependent effect
Activity (K562 [22]): 50.3%
Activity (HCT-116 [24]): 48.7%
